Legend:
[1] = biological target: T1, PKN3 (Homo sapiens, UniProt Q6P5Z2); experiment: in vitro PKN3 kinase assay; assay type: biochemical; conditions: for time-dependent inhibition of PKN3: fixed inhibitor concentration 1 μM, preincubation 0 to 120 min
In short: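 Enzyme was preincubated with test compound 30 min, then reacted 30 min at RT with 68 µM ATP plus 1 µCi [γ-32P]ATP. TCA stop, phosphocellulose capture, phosphoric-acid washes, scintillation counting. IC50 came from a 7-point dose-response. Time course used 1 µM compound with 0–120 min preincubation.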

[2] = biological target: T2, CDK7 (Homo sapiens, UniProt P50613); experiment: target engagement pulldown, live HeLa S3 cells, THZ1-DTB; assay type: cell-based; conditions: 4 h, Western blot
T2 sequence (P50613 2-346 limits assumed): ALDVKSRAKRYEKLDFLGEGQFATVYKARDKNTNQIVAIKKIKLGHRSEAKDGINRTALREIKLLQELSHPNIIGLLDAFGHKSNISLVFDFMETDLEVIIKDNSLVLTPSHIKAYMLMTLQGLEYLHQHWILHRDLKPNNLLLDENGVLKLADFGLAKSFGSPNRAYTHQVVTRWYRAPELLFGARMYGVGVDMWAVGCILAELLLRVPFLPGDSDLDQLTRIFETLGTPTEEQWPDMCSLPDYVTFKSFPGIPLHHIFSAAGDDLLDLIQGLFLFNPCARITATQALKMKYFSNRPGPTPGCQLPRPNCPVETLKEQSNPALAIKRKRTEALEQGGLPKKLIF
T2 sequence (P51946 whole entry partner): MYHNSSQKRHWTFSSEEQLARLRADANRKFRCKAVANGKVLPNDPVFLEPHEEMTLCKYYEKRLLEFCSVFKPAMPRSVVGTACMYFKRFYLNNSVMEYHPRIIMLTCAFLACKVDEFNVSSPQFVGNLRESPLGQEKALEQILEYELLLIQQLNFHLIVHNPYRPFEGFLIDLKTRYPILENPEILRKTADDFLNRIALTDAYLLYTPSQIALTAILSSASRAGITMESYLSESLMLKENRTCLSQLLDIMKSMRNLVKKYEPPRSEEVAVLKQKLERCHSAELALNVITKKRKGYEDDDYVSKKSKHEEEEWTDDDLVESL
T2 sequence (P51948 whole entry partner): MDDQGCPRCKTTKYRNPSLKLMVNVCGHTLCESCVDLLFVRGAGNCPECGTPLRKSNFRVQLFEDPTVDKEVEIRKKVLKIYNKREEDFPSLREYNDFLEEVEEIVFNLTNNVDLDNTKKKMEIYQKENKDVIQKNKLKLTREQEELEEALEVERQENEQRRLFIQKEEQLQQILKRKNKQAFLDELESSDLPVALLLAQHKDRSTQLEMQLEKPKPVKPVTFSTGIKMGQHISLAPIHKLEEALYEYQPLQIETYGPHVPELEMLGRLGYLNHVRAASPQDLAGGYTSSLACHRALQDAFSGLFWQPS

[3] = biological target: T1, PKN3; experiment: as above; assay type: cell-based; conditions: 4 h, Western blot
[4] = biological target: T3, PRKCQ (Homo sapiens, UniProt Q04759); experiment: as above; assay type: cell-based; conditions: 4 h, Western blot
T3 sequence (Q04759 whole entry): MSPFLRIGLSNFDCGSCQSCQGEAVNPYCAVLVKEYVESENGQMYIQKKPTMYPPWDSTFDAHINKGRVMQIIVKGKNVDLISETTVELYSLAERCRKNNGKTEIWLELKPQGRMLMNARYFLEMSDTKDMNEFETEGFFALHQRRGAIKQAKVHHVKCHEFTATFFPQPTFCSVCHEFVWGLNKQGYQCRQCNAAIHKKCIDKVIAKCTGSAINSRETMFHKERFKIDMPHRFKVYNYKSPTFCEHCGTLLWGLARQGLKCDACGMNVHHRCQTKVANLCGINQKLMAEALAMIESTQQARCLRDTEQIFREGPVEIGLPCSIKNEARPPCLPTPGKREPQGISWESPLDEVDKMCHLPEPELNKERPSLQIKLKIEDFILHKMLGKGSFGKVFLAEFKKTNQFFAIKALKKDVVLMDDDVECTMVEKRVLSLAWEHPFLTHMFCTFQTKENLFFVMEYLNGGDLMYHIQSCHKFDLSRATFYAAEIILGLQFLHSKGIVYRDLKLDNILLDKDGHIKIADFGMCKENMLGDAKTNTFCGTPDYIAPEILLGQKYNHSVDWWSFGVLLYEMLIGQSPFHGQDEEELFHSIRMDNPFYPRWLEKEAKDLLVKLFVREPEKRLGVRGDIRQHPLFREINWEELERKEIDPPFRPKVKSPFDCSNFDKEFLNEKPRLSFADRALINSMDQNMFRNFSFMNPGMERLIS

[5] = tested on: CDK12/13; conditions: live HeLa S3 cells, 4 h; cyclin K as proxy
[6] = tested on: cysteine residues across the proteome; experiment: CITe-Id proteome-wide, HeLa S3 lysates; assay type: binding, human
In short: (§1)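 Precleared on streptavidin resin 1 h at 4 °C, split four ways. DMSO or rising test-compound doses for 1 h at RT, then 2 µM desthiobiotin probe at 4 °C for 18 h. Urea denaturation, DTT/IAA, tryptic digest. Streptavidin-enriched probe peptides were iTRAQ-labelled for RP-SAX-RP LC–MS/MS. Slope of reporter ratios (vs DMSO) against concentration scored each cysteine. Hits exceeded 2 SD over the mean of 527 sites; biological replicates.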

[7] = biological target: protein kinase C theta (PRKCQ) at C661 (Homo sapiens, UniProt Q04759); experiment: CITe-Id, HeLa S3 lysates, THZ1-DTB; assay type: binding; conditions: competition with 2 μM THZ1-DTB
Sequence of protein kinase C theta (PRKCQ) at C661 (Q04759 whole entry): as above
In short: as §1

[8] = biological target: T2, CDK7; experiment: CITe-Id, HeLa S3 lysates, THZ1-DTB; assay type: binding; conditions: competition with 2 μM THZ1-DTB
In short: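 Aliquots pretreated with DMSO or increasing test compound concentrations for 1 h at RT, then 2 μM desthiobiotin probe for 18 h at 4 °C. Denatured, reduced, alkylated, trypsin-digested; probe peptides streptavidin-enriched, iTRAQ-labelled, LC–MS/MS. Cysteine reporter ratios versus the DMSO channel were regressed against concentration, and the slope was taken as the dose response.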

[9] = biological target: glycogen synthase kinase 3B (GSK3B) at C14 (Homo sapiens, UniProt P49841); experiment: CITe-Id, HeLa S3 lysates, THZ1-DTB; assay type: binding; conditions: competition with 2 μM THZ1-DTB
Sequence of glycogen synthase kinase 3B (GSK3B) at C14 (P49841 whole entry): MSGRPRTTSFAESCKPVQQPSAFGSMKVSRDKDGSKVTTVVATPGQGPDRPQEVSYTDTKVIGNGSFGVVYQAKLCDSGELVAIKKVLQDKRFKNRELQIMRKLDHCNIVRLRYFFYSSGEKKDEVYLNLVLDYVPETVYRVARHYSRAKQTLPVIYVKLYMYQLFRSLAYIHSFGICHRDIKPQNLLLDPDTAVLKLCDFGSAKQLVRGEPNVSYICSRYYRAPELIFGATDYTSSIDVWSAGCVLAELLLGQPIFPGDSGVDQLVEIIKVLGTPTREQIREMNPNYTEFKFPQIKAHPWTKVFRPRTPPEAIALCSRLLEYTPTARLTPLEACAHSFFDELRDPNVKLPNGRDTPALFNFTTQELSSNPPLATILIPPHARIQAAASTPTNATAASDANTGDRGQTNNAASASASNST
In short: as §1

[10] = biological target: CDK13 (Homo sapiens, UniProt Q14004); experiment: CITe-Id, HeLa S3 lysates, THZ1-DTB; assay type: binding; conditions: competition with 2 μM THZ1-DTB
In short: as §1

[11] = biological target: T1, PKN3; experiment: PKN3 in vitro phosphorylation of candidate substrate synthetic peptides; assay type: biochemical; conditions: pretreatment 1 μM for 30 min
In short: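 Recombinant PKN3 (25 ng) was preincubated with test compound at 1 μM for 30 min. Reactions ran 1 h at 37 °C and were stopped with 1% acetic acid. Peptides were desalted and read by MALDI TOF/TOF. Percent phosphorylation was inferred from the loss of unphosphorylated signal against a no-ATP control; four replicates.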

[12] = biological target: T3, PRKCQ; experiment: SelectScreen kinase assay; assay type: biochemical; conditions: 10-dose titration
[13] = biological target: CDK12 (Homo sapiens, UniProt Q9NYV4); experiment: CITe-Id, HeLa S3 lysates, THZ1-DTB; assay type: binding; conditions: competition with 2 μM THZ1-DTB
In short: as §1

[14] = biological target: PKN3 at C840 (Homo sapiens, UniProt Q6P5Z2); experiment: CITe-Id, HeLa S3 lysates, THZ1-DTB; assay type: binding; conditions: competition with 2 μM THZ1-DTB
Sequence of PKN3 at C840 (Q6P5Z2 whole entry): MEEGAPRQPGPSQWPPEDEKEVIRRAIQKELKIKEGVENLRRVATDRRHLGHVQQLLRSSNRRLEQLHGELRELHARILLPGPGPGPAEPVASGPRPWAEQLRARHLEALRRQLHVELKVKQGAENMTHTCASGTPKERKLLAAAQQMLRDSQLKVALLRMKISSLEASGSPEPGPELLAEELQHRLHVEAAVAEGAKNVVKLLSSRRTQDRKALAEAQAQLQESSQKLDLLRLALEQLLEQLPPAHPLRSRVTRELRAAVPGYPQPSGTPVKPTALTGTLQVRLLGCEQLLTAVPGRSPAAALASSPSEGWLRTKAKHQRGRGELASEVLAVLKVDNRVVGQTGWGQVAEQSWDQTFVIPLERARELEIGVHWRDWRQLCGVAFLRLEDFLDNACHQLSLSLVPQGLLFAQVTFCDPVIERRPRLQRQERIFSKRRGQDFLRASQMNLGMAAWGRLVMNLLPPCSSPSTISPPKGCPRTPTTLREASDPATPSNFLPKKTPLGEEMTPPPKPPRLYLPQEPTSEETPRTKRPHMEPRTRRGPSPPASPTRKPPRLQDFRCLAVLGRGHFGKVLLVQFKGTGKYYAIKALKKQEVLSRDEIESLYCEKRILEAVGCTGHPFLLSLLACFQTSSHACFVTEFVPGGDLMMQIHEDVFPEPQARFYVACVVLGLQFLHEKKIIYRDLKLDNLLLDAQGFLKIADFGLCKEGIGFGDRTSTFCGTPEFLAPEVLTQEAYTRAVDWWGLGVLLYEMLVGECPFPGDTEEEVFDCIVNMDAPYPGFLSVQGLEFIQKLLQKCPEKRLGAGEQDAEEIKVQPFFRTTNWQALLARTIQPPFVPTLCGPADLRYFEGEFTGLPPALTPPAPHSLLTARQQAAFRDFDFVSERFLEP
In short: as §1

[15] = biological target: T4, CYP1B1 (Homo sapiens, UniProt Q16678); experiment: CITe-Id, HeLa S3 lysates, THZ1-DTB; assay type: binding; conditions: competition with 2 μM THZ1-DTB
T4 sequence (Q16678 1-543): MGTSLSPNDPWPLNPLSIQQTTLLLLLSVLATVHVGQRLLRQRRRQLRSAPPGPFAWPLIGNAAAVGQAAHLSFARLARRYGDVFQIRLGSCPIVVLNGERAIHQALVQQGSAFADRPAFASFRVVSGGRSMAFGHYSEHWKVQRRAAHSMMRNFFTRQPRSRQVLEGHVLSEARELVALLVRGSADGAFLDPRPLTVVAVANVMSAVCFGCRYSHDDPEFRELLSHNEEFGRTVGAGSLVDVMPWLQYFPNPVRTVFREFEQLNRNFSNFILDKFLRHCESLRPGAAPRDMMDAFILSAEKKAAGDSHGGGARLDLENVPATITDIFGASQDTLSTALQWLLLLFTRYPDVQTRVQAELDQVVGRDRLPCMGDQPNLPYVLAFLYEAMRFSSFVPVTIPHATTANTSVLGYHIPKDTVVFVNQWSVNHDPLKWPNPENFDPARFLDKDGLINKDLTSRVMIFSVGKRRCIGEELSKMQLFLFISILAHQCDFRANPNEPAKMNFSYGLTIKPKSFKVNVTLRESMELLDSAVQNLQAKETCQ
In short: as §1

T1 sequence (Q6P5Z2 whole entry): as the sequence (Q6P5Z2 whole entry) above

IC50 ([1]; read-out: IC50 against PKN3, fixed time-point format, 30 min preincubation) [nM] | number of cysteine residues with dose-dependent competitive binding [6] | competitive dose-response at PRKCQ C661 [7] | competitive dose-response at CDK7 cysteine [8] | competitive dose-response at GSK3B C14 [9] | competitive dose-response at CDK13 cysteine [10] | PKN3-mediated phosphorylation of EXOC2 (S432) peptide [11] | PKN3-mediated phosphorylation of LAD1 (S375) peptide [11] | potency against PRKCQ [12] | competitive dose-response at CDK12 cysteine [13] | competitive dose-response at PKN3 C840 [14] | competitive dose-response at CYP1B1 [15] | SMILES | time-dependent inhibition of PKN3 [1] | potency against PKN3 relative to THZ1 (fold less potent) ([1]; fixed time-point format) | competition for CDK7 against THZ1-DTB pulldown [2] | competition for PKN3 against THZ1-DTB pulldown [3] | competition for PRKCQ against THZ1-DTB pulldown [4] | competition for CDK12/13 against THZ1-DTB pulldown [5]
– | – | – | – | – | – | – | – | – | – | – | – | CN(C)CCCC(=O)Nc1ccc(C(=O)Nc2cccc(Nc3ncc(Cl)c(-c4c[nH]c5ccccc45)n3)c2)cc1 [THZ1-R] | did not show time-dependent inhibition | more than 50 fold | competed poorly | competed poorly | competed poorly | competed poorly
72 | eight | dose-dependent THZ1 competitive binding | dose-dependent competitive binding | dose-dependent THZ1 competitive binding | dose-dependent competitive binding | partially blocked | partially blocked | weak potency | dose-dependent competitive binding | dose-dependent THZ1 competitive binding | – | CN(C)C/C=C/C(=O)Nc1ccc(C(=O)Nc2cccc(Nc3ncc(Cl)c(-c4c[nH]c5ccccc45)n3)c2)cc1 [THZ1] | time dependent | – | strong competition | – | – | –
– | – | little or no reactivity | – | gaining some activity | – | – | – | – | – | little or no reactivity | little or no reactivity | CN(C)C/C=C/C(=O)Nc1ccc(C(=O)N2CCC[C@@H](Nc3ncc(Cl)c(-c4c[nH]c5ccccc45)n3)C2)cc1 [THZ531] | – | – | – | – | – | –
